Bioassay records: PubChem BioAssay, several laboratories
CXCR6 block = inhibitors of human CXCR6 receptor | 0.36% of 360,000 active | inhibition, % at 20 µM | AID 602244 | CHO-K1 PathHunter CXCR6 beta-arrestin, luminescence; in the data active = inhibition above about 34%, passing the limit was not always enough;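 also: antagonist mode with CXCL16 agonist at 10 nM final; 0% = 10 nM CXCL16 with DMSO and 100% = unstimulated wells without agonist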
Target sequence (O00574 whole entry, looked up): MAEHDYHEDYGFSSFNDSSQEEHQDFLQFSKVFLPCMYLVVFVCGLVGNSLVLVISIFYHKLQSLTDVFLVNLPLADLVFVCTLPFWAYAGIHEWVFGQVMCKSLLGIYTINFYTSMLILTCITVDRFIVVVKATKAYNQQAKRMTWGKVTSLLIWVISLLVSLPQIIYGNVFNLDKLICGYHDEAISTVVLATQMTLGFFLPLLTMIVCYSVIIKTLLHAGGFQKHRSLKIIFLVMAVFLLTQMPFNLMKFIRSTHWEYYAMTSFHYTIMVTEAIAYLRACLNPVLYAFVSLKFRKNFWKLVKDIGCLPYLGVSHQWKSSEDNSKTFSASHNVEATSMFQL
HTR2A ag = agonists of mouse serotonin 5-HT2A receptor (HTR2A); CHO-K1 mHTR2A beta-arrestin complementation, luminescence; percent of 30 µM serotonin response; P35363; 0.66% of 360,000 active; AID 624169; activation, % at 7.6 µM;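 active = activation above a run cutoff, the mean activation of all tested compounds plus 3 SD, cut at about 14% in these data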;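 also: 0% = plate median of compound wells and 100% = 30 µM serotonin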
EBI2 block = EBI2 (human) antagonism; inhibition, % at 5 µM; P32249; EBI2 beta-arrestin recruitment, luminescence, 7a,25-OHC stimulated; 0.81% of 360,000 active; in the data active = inhibition above about 38%;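 also: enzyme fragment complementation signal reports receptor beta-arrestin coupling in cells; 0% = agonist plus DMSO wells and 100% = wells without agonist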
Target sequence (P32249 whole entry, looked up, the tested form may be a part): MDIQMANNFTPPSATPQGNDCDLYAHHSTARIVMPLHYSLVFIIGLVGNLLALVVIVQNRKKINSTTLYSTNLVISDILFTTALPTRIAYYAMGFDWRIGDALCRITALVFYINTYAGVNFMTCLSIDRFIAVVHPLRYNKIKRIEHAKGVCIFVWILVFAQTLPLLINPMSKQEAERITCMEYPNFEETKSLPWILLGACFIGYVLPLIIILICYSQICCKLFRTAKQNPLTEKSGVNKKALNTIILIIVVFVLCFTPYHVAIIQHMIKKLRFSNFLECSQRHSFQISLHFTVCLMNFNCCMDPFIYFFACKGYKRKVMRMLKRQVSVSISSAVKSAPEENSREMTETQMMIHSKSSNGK
CCR6 antagonist = blocks CCL20-driven beta-arrestin recruitment at human CCR6. P51684. CHO-K1 CCR6 PathHunter beta-arrestin, luminescence, CCL20-stimulated. inhibition, % at 20 µM. 0.49% of 340,000 active;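 active = compounds whose inhibition of the agonist-driven luminescence signal at 20 µM reaches about 50%, limit read from the data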;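 also: cells stimulated with CCL20 at 14 nM final; plate controls were DMSO with CCL20 for no effect and DMSO without agonist for full effect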
APJ agonist = activates the human apelin receptor APJ; CHO-K1 APJ PathHunter beta-arrestin, luminescence; 0% DMSO wells, 100% apelin; P35414; 0.11% of 330,000 active; activation, % at 20 µM;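 active = activation more than six SD over the plate average, tested at 20 µM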;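 also: 0% = DMSO alone and 100% = apelin-13 at 10 nM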
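system = engineered CHO-K1 APJ arrestin reporter cells | input = 1000 cells per well | timing = overnight seeding, 90 min compound at 25 °C, 1 h detection | measured by = enzyme-fragment complementation luminescence | read-out = beta-arrestin recruitment to APJ as agonist activity, luminescent signal | control set = negative DMSO alone, positive Apelin-13 at 10 nM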
APJ antagonist = blocks the human apelin receptor APJ. inhibition, % at 20 µM. P35414. AID 2521. CHO-K1 APJ beta-arrestin complementation, luminescence. 0.32% of 330,000 active;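 active = inhibition above about 40% at 20 µM, limit read from the data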;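 also: cells challenged with 10 nM apelin-13 agonist together with compound; plate controls were apelin-13 plus DMSO wells for no effect and DMSO wells lacking apelin-13 for full effect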
EBI2 conf = confirmation of human EBI2 receptor antagonists. shares compounds with EBI2 block. EBI2 beta-arrestin luminescence, 7a,25-OHC antagonism. inhibition, % at 5 µM. 29% of 2,400 active;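 active = inhibition of at least 50%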
EBI2 ag = EBI2 agonism counter-screen; EBI2-expressing cells, agonist mode, luminescence, 60 min; 0% vehicle, 100% 7α,25-dihydroxycholesterol control; 2,400 tested, under 10 active; activation, % at 5 µM; shares compounds with EBI2 block;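 active = activation of at least 50%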
bGal counter = beta-galactosidase inhibition counter-screen; AID 652176; shares compounds with EBI2 block; inhibition, % at 5 µM; purified beta-galactosidase, luminescent Galacton Star, 15 min; 1% of 2,400 active;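 active = replicate-average signal at least 3 plate SD below neutral wells, shown as high inhibition, flagging enzyme-inhibiting false positives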;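 also: 0% = DMSO wells with enzyme and 100% = wells lacking enzyme; higher means stronger loss of beta-gal luminescence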
* marks the source's active call; other numbers are inactive results; x = not tested or not shown. Sampled rows, rich in hits. Any-hit rate of the full collection: about 2.1%.

SMILES | CXCR6 block | HTR2A ag | EBI2 block | CCR6 antagonist | APJ agonist | APJ antagonist | EBI2 conf | EBI2 ag | bGal counter
Cc1nn(-c2ccccc2)c(C)c1/C=N/NC(=O)c1cc(-c2ccc(Br)s2)[nH]n1 | 11 | 1 | 59* | -6 | -3 | -9 | 22 | 0 | 8
O=C(Nc1cccc(F)c1)N1CCC(c2ccccc2)CC1 | -1 | -2 | 67* | 13 | -3 | 1 | 41 | 0 | -9
CCOC(=O)c1ccc(NC(=O)c2ccccc2[N+](=O)[O-])cc1 | 2 | -3 | -1 | 1 | -4 | 23 | x | x | x
COc1cccc(-c2onc3ccc(C4(C)OCCO4)cc23)c1 | -13 | -1 | 48* | 1 | 5 | -5 | 11 | 0 | 8
Cc1ccc(N2CCN(c3ccc(C)cc3)C2c2ccncc2)cc1 | 3 | -6 | 51* | 0 | 2 | 1 | 21 | -1 | -8
Cc1ccc(F)cc1NC(=O)N1CCCN(C(=O)OC(C)(C)C)CC1 | 2 | 8 | 3 | 10 | -3 | 1 | x | x | x
Cc1ccnc2nc(C(=O)NCc3ccccc3)nn12 | 2 | -3 | -5 | -2 | -2 | 15 | x | x | x
O=C(CNC(=O)c1ccc(S(=O)(=O)N2CCCC2)cc1)N/N=C/c1ccc(Cl)cc1 | -8 | -2 | 60* | 1 | 0 | -13 | 40 | 1 | -1
COc1cc(/C=C2\S/C(=N/S(=O)(=O)Cc3ccccc3)NC2=O)c([N+](=O)[O-])cc1OC | -3 | -5 | 1 | 0 | -3 | -20 | x | x | x
CCCCn1c2ccc(F)cc2c2nnc(SCCN3CCOCC3)nc21 | 5 | 1 | 63* | 1 | -2 | 4 | 31 | 0 | 9
CCc1nc2ccc(C(=O)NCCOc3ccc(OC)cc3)cn2c1N(C)Cc1ccc(OC)cc1 | 8 | -7 | 62* | x | x | x | 40 | -1 | -14
Cc1cccc(C)c1-n1nnnc1C(c1ccccc1OC(F)(F)F)N1CCN(C/C=C/c2ccccc2)CC1 (configuration not stated) | 4 | -5 | 37 | x | x | x | x | x | x
CCc1ccc(C(O)c2ncc(-c3ccccc3C)[nH]2)cc1 (configuration not stated) | -6 | 4 | -10 | x | x | x | x | x | x
COc1ccccc1N1CCN(C(=O)/C=C/c2cccc([N+](=O)[O-])c2)CC1 | -2 | 6 | 19 | 7 | -1 | -3 | x | x | x
CSc1ccc(/C=N/NC(=O)CN2CCN(Cc3ccc(Cl)cc3)CC2)cc1 | -12 | -2 | 50* | -3 | -3 | 2 | 34 | -1 | -10
CC(C)C(=O)N(c1ccc2oc(=O)sc2c1)S(=O)(=O)c1cccs1 | 4 | 2 | -1 | 5 | -2 | 18 | x | x | x
CCOc1ccc(NC(=O)c2ccncc2)cc1 | -5 | 1 | -2 | -18 | -4 | -9 | x | x | x
Cc1ccc(NC2=CC(=O)CC(c3ccc(Cl)cc3)C2)cc1 (configuration not stated) | 9 | -3 | 82* | 1 | -2 | 1 | 79* | -1 | -8
Cc1ccc(C(=O)N2CCN(c3ccc4c(c3)C3CC4CCN3C(=O)OCc3ccccc3)CC2)cc1 (configuration not stated) | 14 | -3 | 33 | x | x | x | x | x | x
CSCCC(c1nnnn1-c1c(C)cccc1C)N1CCN(C/C=C/c2ccccc2)CC1 (configuration not stated) | 11 | -7 | 53* | x | x | x | 8 | -1 | -13
CC(=O)/C=C/c1ccccc1Oc1c(F)c(F)nc(F)c1F | 10 | 5 | -44 | 5 | -5 | -7 | x | x | x
COc1ccc(CNC(=O)CN(C(=O)CCC(=O)Nc2ccccn2)c2cccc(C)c2)cc1 | -9 | 2 | 8 | -2 | -1 | -24 | x | x | x
Nc1ncc(C(=O)O)c(-c2ccccc2)n1 | -1 | -3 | -12 | -8 | x | x | x | x | x
C[C@H](CO)N1C[C@H](C)[C@@H](CN(C)C(=O)c2ccc3ccn(C)c3c2)OCc2cnnn2CCCC1=O | 4 | 0 | -7 | x | x | x | x | x | x
COc1ccccc1N1CCN(C(=O)COc2ccc(C)cc2Br)CC1 | 5 | 1 | 50* | -20 | 0 | -8 | 16 | -1 | -11
SMILES | CXCR6 block | HTR2A ag | EBI2 block | CCR6 antagonist | APJ agonist | APJ antagonist | EBI2 conf | EBI2 ag | bGal counter
COc1cccc(-c2nc(NCc3cccnc3)c3ccccc3n2)c1O | 6 | -3 | 8 | 26 | -1 | 5 | x | x | x
CCOc1cccc(NC(=O)c2ccc(S(=O)(=O)N(C)C)cc2)c1 | -5 | 0 | 46* | 12 | -1 | 2 | 33 | -1 | -11
CS(=O)(=O)N1CCN(C(=O)c2ccc(-c3ccccc3)cc2)CC1 | -7 | -4 | 70* | 7 | -4 | 10 | 30 | 2 | 6
CCCCCCCCCC(=O)OCC(O)CO (configuration not stated) | -2 | 2 | -8 | 1 | -1 | 12 | x | x | x
Cc1cc(C)c(S(=O)(=O)Nc2ccccc2-c2ccccc2)c(C)c1 | -1 | -8 | 57* | 29 | -2 | -7 | 28 | 0 | 7
Cc1cc(C(=O)COC(=O)C2CCN(C(=O)c3ccc(Cl)cc3)CC2)c(C)n1CC1CCCO1 (configuration not stated) | 0 | 2 | 73* | 7 | -1 | -13 | 51* | 1 | 0
O=C(Nc1ccc2nc3ccccc3nc2c1)c1ccc(Br)cc1 | 8 | 3 | 4 | 0 | -2 | -13 | x | x | x
C=CCOC(=O)C(C#N)c1nc2ccccc2nc1N1CCC(C(=O)OCC)CC1 (configuration not stated) | 15 | 4 | 10 | 23 | -6 | 8 | x | x | x
CCOC(=O)N1CCN(C(=O)CNC2CCCCCCC2)CC1 | 3 | -2 | 45* | 13 | -5 | 9 | 11 | 0 | 4
COc1ccc(C(=O)/C=C/c2ccc(F)cc2)c(OC(=O)c2ccc([N+](=O)[O-])cc2)c1 | 10 | -2 | 54* | 6 | -4 | 7 | 26 | 0 | 8
Cc1ccc(OCC(=O)N2CCN(c3nnc(-c4ccc(C)cc4)c4ccccc34)CC2)cc1 | 2 | 5 | 87* | 26 | 0 | 23 | 84* | 1 | 7
CCOC(=O)c1c(NC(=O)CS(=O)(=O)c2cn(CC)c3ccccc23)sc2c1CCCCC2 | 11 | -3 | 57* | 6 | -1 | 20 | 36 | -1 | 6
